Laboratory results taken from ChEMBL document CHEMBL1221386, “Synthesis and pharmacological evaluation of 3-aryl-3-azolylpropan-1-amines as selective triple serotonin/norepinephrine/dopamine reuptake inhibitors” (Bioorg Med Chem Lett, 2010).
pIC50: −log10 of the molar value.

Experiments:
[1] = molecular target: Sodium-dependent serotonin transporter (Rattus norvegicus) (UniProt P31652); assay: Displacement of [3H]paroxetine from SERT in rat cerebral cortex at 100 nM
[2] = molecular target: T1, Sodium-dependent serotonin transporter (Homo sapiens, UniProt P31645); assay: Inhibition of serotonin reuptake at human SERT expressed in HEK293 cells at 100 nM
Target sequence in this assay (P31645 whole entry, looked up): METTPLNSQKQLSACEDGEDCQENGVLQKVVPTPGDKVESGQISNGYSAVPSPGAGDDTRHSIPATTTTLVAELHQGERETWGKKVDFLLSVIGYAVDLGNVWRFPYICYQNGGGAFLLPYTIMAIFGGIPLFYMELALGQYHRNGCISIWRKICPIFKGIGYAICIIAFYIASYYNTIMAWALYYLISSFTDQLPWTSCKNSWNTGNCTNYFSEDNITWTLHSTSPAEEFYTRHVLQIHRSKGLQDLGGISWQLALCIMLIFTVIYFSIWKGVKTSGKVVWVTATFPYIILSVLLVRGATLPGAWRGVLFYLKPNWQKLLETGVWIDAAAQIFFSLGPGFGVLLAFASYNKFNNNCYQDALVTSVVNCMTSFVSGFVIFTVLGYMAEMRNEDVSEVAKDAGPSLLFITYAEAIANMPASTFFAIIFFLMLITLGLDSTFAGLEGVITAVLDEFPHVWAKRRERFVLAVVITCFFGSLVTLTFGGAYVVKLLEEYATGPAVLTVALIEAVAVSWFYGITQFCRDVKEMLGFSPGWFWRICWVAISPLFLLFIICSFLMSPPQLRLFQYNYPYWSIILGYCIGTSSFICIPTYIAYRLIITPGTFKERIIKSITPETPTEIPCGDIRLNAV

[3] = Half life in human liver microsomes; assay type: ADME, Microsome
Procedure, shortened: (§1)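 Metabolic stability in human or rat liver microsomes. Half-lives measurable up to 60 min.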

[4] = molecular target: T2, Sodium-dependent noradrenaline transporter (Homo sapiens, UniProt P23975); assay: Inhibition of norepinephrine reuptake at human NET expressed in MDCK cells at 100 nM
[5] = molecular target: T3, Sodium-dependent dopamine transporter (Homo sapiens, UniProt Q01959); assay: Inhibition of dopamine reuptake at human dopamine transporter expressed in CHO cells; assay type: cell-based
Procedure, shortened: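 CHO-K1 cells stably expressing human DAT, assayed for [3H]DA uptake in duplicate. Nomifensine served as standard. IC50 determined.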

[6] = molecular target: T1, Sodium-dependent serotonin transporter; assay: Inhibition of serotonin reuptake at human SERT expressed in HEK293 cells; assay type: cell-based
Target sequence in this assay (P31645 whole entry): as the sequence (P31645 whole entry, looked up) above

[7] = molecular target: Sodium-dependent serotonin transporter (Rattus norvegicus) (UniProt P31652); assay: Displacement of [3H]paroxetine from SERT in rat cerebral cortex at 1 uM; assay type: tissue-based
Procedure, shortened: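 Competition binding against 2 nM [3H]paroxetine on freshly prepared rat frontal cortex membranes, homogenized and centrifuged twice at 20,000g, then resuspended in incubation buffer. Tris–HCl pH 7.4 buffer with NaCl and 5 mM KCl. Incubation 2 h at 25 °C, run in triplicate. Nonspecific binding defined with citalopram. Read-out is percent inhibition at 1 µM.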

[8] = molecular target: T2, Sodium-dependent noradrenaline transporter; assay: Inhibition of norepinephrine reuptake at human NET expressed in MDCK cells; assay type: cell-based
[9] = Half life in rat liver microsomes; assay type: ADME, Microsome
Procedure, shortened: as §1

[10] = molecular target: T3, Sodium-dependent dopamine transporter; assay: Inhibition of dopamine reuptake at human dopamine transporter expressed in CHO cells at 100 nM
Mus musculus [11] = assay: Antidepressant activity in mouse assessed as reduction of mobility time by forced swimming test at 30 mg/kg, ip; parameters: scale not given: the % may be the effect or the level left; settings: route intraperitoneal
Mus musculus [12] = assay: Antidepressant activity in mouse assessed as change in locomotion at 60 mg/kg, po; assay type: functional
Mus musculus [13] = assay: Antidepressant activity in mouse assessed as reduction of mobility time at 7 mg/kg, po by tail suspension test; assay type: functional; parameters: scale not given: the % may be the effect or the level left
Procedure, shortened: (§2)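 Mouse tail suspension test with oral dose–response. Read-out is immobility time, reported as % reduction of immobility. Minimal effective dose is the lowest dose giving p <0.05. Doses are in mg/kg.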

Mus musculus [14] = assay: Antidepressant activity in po dosed mouse assessed as reduction of mobility time by forced swimming test; assay type: functional; settings: for minimal effective dose: read-out: MED
Procedure, shortened: (§3)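 Mouse forced swimming test with oral dosing. Read-out is immobility time, expressed as % reduction of immobility. Minimal effective dose is the lowest dose with p <0.05. ED50 is given with 95% confidence limits. Doses are in mg/kg.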

Mus musculus [15] = assay: Potentiation of […]-induced serotonin syndrome like behavior in po dosed mouse; assay type: functional; settings: read-out: MED
Procedure, shortened: (§4)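 Mice, oral dosing. For serotonin potentiation, 5-hydroxytryptophan (5-HTP, serotonin precursor) is given to induce serotonin syndrome-like head twitch/stereotypy counts. Response is expressed as % potentiation relative to control group (0%). Minimal effective dose is the lowest dose reaching p <0.05. Doses are in mg/kg.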

Mus musculus [16] = assay: Analgesic activity in mouse assessed as reduction of acetic acid-induced writhing at 30 mg/kg
Mus musculus [17] = assay: Antidepressant activity in po dosed mouse assessed as reduction of mobility time by tail suspension test; assay type: functional; settings: read-out: MED
Procedure, shortened: as §2

Mus musculus [18] = assay: Antidepressant activity in mouse assessed as change in locomotion at 30 mg/kg, po; assay type: functional
Mus musculus [19] = assay: Potentiation of […]-induced serotonin syndrome like behavior in mouse at 10 mg/kg, po; assay type: functional
Procedure, shortened: as §4

Mus musculus [20] = assay: Anxiolytic activity in mouse assessed as inhibition of marble buried at 30 mg/kg, ip by marble burying test; assay type: functional; settings: route intraperitoneal
Mus musculus [21] = assay: Antidepressant activity in mouse assessed as reduction of mobility time at 5 mg/kg, po by tail suspension test; assay type: functional; parameters: scale not given: the % may be the effect or the level left
Procedure, shortened: as §2

Mus musculus [22] = assay: Antidepressant activity in mouse assessed as change in locomotion at 90 mg/kg, po; assay type: functional
Mus musculus [23] = assay: Potentiation of […]-induced serotonin syndrome like behavior in mouse at 30 mg/kg, po; assay type: functional
Procedure, shortened: as §4

Mus musculus [24] = assay: Antidepressant activity in mouse assessed as reduction of mobility time by forced swimming test at 10 mg/kg, po; assay type: functional; parameters: scale not given: the % may be the effect or the level left
Procedure, shortened: as §3

Mus musculus [25] = assay: Anxiolytic activity in mouse assessed as inhibition of marble buried at 10 mg/kg, ip by marble burying test; assay type: functional; settings: route intraperitoneal

Sequence of Sodium-dependent serotonin transporter (Rattus norvegicus) (P31652 whole entry): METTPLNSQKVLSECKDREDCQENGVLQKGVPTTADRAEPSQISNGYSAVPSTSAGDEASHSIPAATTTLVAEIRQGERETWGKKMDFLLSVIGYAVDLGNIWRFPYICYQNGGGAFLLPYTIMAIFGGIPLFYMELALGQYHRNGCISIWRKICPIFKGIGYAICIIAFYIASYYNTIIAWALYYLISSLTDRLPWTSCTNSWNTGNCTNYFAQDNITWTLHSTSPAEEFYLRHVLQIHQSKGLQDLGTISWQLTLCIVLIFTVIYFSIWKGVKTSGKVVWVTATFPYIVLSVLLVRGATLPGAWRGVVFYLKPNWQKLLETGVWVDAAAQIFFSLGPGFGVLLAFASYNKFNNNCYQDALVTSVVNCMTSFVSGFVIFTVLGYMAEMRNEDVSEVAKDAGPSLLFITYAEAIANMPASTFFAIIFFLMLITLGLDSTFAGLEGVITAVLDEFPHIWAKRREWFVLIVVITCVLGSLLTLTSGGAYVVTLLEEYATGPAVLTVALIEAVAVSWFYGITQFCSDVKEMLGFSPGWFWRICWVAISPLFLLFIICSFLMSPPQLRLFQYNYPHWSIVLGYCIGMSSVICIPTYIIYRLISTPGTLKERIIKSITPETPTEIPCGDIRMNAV
T3 sequence (Q01959 whole entry): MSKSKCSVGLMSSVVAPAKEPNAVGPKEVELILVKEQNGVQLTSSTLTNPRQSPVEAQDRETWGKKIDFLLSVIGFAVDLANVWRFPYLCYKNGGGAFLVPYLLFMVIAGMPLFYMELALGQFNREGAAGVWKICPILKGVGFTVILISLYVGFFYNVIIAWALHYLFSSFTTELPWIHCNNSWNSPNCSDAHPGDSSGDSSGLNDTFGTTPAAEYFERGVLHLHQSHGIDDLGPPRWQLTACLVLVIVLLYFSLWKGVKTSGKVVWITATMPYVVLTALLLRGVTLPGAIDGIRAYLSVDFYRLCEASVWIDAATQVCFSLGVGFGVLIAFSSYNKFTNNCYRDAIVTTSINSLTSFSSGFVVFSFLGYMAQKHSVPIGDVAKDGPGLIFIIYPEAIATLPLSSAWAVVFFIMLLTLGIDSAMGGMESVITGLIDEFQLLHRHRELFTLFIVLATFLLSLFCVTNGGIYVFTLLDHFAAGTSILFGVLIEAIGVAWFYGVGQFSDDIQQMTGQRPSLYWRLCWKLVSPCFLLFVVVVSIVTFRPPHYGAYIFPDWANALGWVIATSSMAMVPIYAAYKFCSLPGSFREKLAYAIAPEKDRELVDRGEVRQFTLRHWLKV
T2 sequence (P23975 whole entry): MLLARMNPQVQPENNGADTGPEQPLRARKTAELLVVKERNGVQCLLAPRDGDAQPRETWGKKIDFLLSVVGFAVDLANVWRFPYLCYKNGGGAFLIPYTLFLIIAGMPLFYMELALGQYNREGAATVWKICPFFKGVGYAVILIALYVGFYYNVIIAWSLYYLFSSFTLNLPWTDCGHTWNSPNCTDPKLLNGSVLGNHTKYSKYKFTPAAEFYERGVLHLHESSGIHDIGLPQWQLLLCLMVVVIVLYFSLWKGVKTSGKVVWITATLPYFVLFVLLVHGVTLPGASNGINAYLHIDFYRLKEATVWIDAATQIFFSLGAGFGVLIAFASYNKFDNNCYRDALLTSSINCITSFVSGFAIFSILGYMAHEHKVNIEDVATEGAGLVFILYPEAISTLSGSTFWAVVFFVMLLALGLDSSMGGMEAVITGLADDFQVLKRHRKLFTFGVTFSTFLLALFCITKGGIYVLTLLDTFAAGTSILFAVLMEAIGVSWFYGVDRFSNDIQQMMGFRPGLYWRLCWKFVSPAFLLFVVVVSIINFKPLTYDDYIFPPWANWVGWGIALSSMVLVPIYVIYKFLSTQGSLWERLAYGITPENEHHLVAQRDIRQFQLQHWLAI

Compound | inhibition [1] [%] | inhibition [2] [%] | inhibition [4] [%] | inhibition [7] [%] | inhibition [10] [%] | other results
Cc1nnn(C(CCN(C)C)c2ccc(C(C)(C)C)cc2)n1 (racemic) | -3 |  |  |  |  | 
CN(C)CCC(c1ccc(Cl)cc1Cl)n1ncnn1 (racemic) | -0.2 |  |  |  |  | 
CN(C)CCC(c1ccc(Cl)c(Cl)c1)n1ncnn1 (racemic) |  | 27 | 37 | 72 | 58 | half-life [3]: 55 min; pIC50 [5]: 7.11; pIC50 [6]: 6.55; pIC50 [8]: 6.63; half-life [9]: 3 min
CN(C)CCC(c1cccc(Cl)c1)n1ncnn1 (racemic) | -5.6 |  |  |  |  | 
CN(C)CCC(c1ccc(F)c(F)c1)n1ncnn1 (racemic) |  |  |  | 25.3 |  | 
CNCCC(c1ccc2ccccc2c1)n1nnc(-c2ccccc2)n1 (racemic) |  |  |  | 98.4 |  | Activity (Mus musculus [11]): 5.5%
CN(C)CCC(c1ccc2cc(F)ccc2c1)n1ncnn1 (racemic) | 74.1 | 61 | 12 |  | 7 | half-life [3]: > 60 min; half-life [9]: 3 min
CNCCC(c1ccc(OC(F)(F)F)cc1)n1ncnn1 (racemic) | 3.1 |  |  |  |  | 
Cc1nnn(C(CCN(C)C)c2ccc3cc(F)ccc3c2)n1 (racemic) | 67.5 | 61 | 10 |  | 6 | 
CNCCC(c1ccc2cc(C)ccc2c1)n1ncnn1 (racemic) |  | 93 | 55 | 93.3 | 3 | 
Cc1ccc(C(CCN(C)C)n2ncnn2)cc1C (racemic) |  |  |  | 49.2 |  | 
CNCCC(c1ccc(Cl)c(Cl)c1Cl)n1ncnn1 (racemic) | 39.1 |  |  |  |  | 
Cc1nnn(C(CCN(C)C)c2ccc3ccccc3c2)n1 (racemic) |  |  |  | 85 |  | 
CN(C)CCC(c1ccc(Cl)cc1)n1ncnn1 (racemic) |  |  |  | 32.4 |  | 
Cc1ccc2cc(C(CCN(C)C)n3ncnn3)ccc2c1 (racemic) |  |  |  | 87.7 |  | 
CN(C)CCC(c1ccc2ccccc2c1)n1nnc(-c2ccccc2)n1 (racemic) |  |  |  | 92.6 |  | 
CNCCC(c1ccc(C(F)(F)F)cc1)n1ncnn1 (racemic) | 15.3 |  |  |  |  | 
COc1ccc(C(CN(C)C)C2(O)CCCCC2)cc1 (stereo not drawn) [VENLAFAXINE] |  |  |  |  |  | Activity (Mus musculus [12]): 139%; Activity (Mus musculus [13]): 56.3%; ED50 (Mus musculus [14]): 38.4 mg/kg; minimal effective dose (Mus musculus [14]): 30 mg/kg; Activity (Mus musculus [11]): 35.2%; minimal effective dose (Mus musculus [15]): 10 mg/kg; inhibition in vivo at 30 mg/kg (Mus musculus [16]): 70.2%; minimal effective dose (Mus musculus [17]): 7 mg/kg; Activity (Mus musculus [18]): 119%; Activity (Mus musculus [19]): 129%; inhibition in vivo at 30 mg/kg (Mus musculus [20]): 82.3%
CNCC[C@H](c1ccc(Cl)c(Cl)c1)n1nnc(C)n1 | 20 |  |  |  |  | 
COc1ccc(C(CCN(C)C)n2ncnn2)cc1Cl (racemic) |  |  |  | 39.9 |  | 
CNCCC(c1ccc2ccccc2c1)n1nnc(C)n1 (racemic) |  |  |  | 93.6 |  | 
CNCC[C@@H](c1ccc2ccccc2c1)n1nnc(C)n1 | 60.2 | 82 | 79 |  | 7 | 
CNCC[C@H](c1ccc2ccccc2c1)n1nnc(C)n1 | 34.5 | 23 | 37 |  | 3 | 

Compound | inhibition [1] [%] | inhibition [2] [%] | inhibition [4] [%] | inhibition [7] [%] | inhibition [10] [%] | other results
CNCCC(c1cccc2ccccc12)n1ncnn1 (racemic) |  |  |  | 51.6 |  | 
CNCCC(c1ccc(Cl)c(Cl)c1)n1nnc(C)n1 (racemic) |  |  |  | 86 |  | 
CNCCC(c1ccc(Br)cc1)n1ncnn1 (racemic) | 10.7 |  |  |  |  | 
Clc1ccc([C@]23CNC[C@H]2C3)cc1Cl [AMITIFADINE] |  |  |  |  |  | Activity (Mus musculus [21]): 33.2%; Activity (Mus musculus [12]): 131%; Activity (Mus musculus [22]): 148%; ED50 (Mus musculus [14]): 30.1 mg/kg; minimal effective dose (Mus musculus [14]): 50 mg/kg; minimal effective dose (Mus musculus [15]): 30 mg/kg; inhibition in vivo at 30 mg/kg (Mus musculus [16]): 93.7%; Activity (Mus musculus [23]): 54%; minimal effective dose (Mus musculus [17]): 5 mg/kg; Activity (Mus musculus [24]): 18%; Activity (Mus musculus [18]): 150%; inhibition in vivo at 30 mg/kg (Mus musculus [20]): 99.1%
CNCCC(c1ccccc1Cl)n1nnc(C)n1 (racemic) | 5.9 |  |  |  |  | 
CN(C)CCC(c1ccc(Cl)c(Cl)c1)n1nccn1 (racemic) |  |  |  | 69.9 |  | 
CNCCC(c1ccc2cc(Cl)ccc2c1)n1ncnn1 (racemic) |  | -4 | 20 | 52.1 |  | 
CNCCC(c1ccc2cc(F)ccc2c1)n1nnc(C)n1 (racemic) | 81.3 | 58 | 39 |  | 10 | half-life [3]: > 60 min; half-life [9]: 27 min
CNCCC(c1ccc(Cl)c(Cl)c1)n1ncnn1 (racemic) |  | 35 | 56 | 86 | 48 | half-life [3]: > 60 min; pIC50 [5]: 6.94; pIC50 [6]: 6.74; pIC50 [8]: 7.16; half-life [9]: > 60 min
CNCCC(Oc1ccc(C(F)(F)F)cc1)c1ccccc1 (stereo not drawn) [FLUOXETINE] |  |  |  |  |  | minimal effective dose (Mus musculus [14]): 50 mg/kg; minimal effective dose (Mus musculus [15]): 3 mg/kg; inhibition in vivo at 10 mg/kg (Mus musculus [25]): 60.3%
CN(C)CCC(c1ccc2cc(Cl)ccc2c1)n1ncnn1 (racemic) |  | 46 | 32 | 54.3 | 18 | 
Cc1nnn(C(CCN(C)C)c2ccc(Cl)c(Cl)c2)n1 (racemic) |  |  |  | 69.4 |  | 
CNCCC(c1ccc2ccccc2c1)n1ncnn1 (racemic) |  | 78 | 84 | 90.4 | 10 | half-life [3]: 49 min; pIC50 [5]: 5.91; pIC50 [6]: 7.49; pIC50 [8]: 7.88; half-life [9]: 12 min
COc1ccc2cc(C(CCN(C)C)n3ncnn3)ccc2c1 (racemic) | 33.6 | 44 | 39 |  | 36 | 
CN(C)CCC(c1ccc2ccccc2c1)n1ncnn1 (racemic) |  | 41 | 30 | 85.1 | 20 | half-life [3]: 50 min; Activity (Mus musculus [11]): 43.2%; pIC50 [5]: 6.21; pIC50 [6]: 6.86; pIC50 [8]: 6.58; half-life [9]: 3 min
CNCCC(c1ccc(Oc2ccccc2)cc1)n1ncnn1 (racemic) | -1.7 |  |  |  |  | 
CNCCC(c1ccc2cc(OC)ccc2c1)n1ncnn1 (racemic) | 81.2 | 88 | 70 |  | 4 | 
CNCCC(c1ccc(Cl)cc1)n1ncnn1 (racemic) |  |  |  | 41.1 |  | 
CN(C)CCC(c1ccc(OCc2ccccc2)cc1)n1ncnn1 (racemic) | 9.5 |  |  |  |  | 
CNCCC(c1ccc2cc(F)ccc2c1)n1ncnn1 (racemic) | 80.1 | 59 | 25 |  | 6 | half-life [3]: > 60 min; half-life [9]: 29 min
COc1ccc(C(CCN(C)C)n2ncnn2)cc1OC (racemic) | 12.9 |  |  |  |  | 
CNCCC(c1ccc2cc(OC)ccc2c1)n1nnc(C)n1 (racemic) | 80.2 | 82 | 84 |  | 3 | 
